Results as given in ChEMBL document CHEMBL3751714, “Antileishmanial activity of novel indolyl-coumarin hybrids: Design, synthesis, biological evaluation, molecular docking study and in silico ADME prediction” (Bioorg Med Chem Lett, 2016).
In brackets after ≈: the same amount, converted by molar mass.

How the values were obtained:
[1] = Antioxidant activity of the compound assessed as DPPH radical scavenging after 30 mins by spectrophotometric analysis; assay type: physicochemical
How it was run: (§1)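 DPPH radical scavenging assay. The control contained all reagents except the test compound. % scavenging = [(A control − A sample)/[…]] × 100, taken from absorbance readings.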

[2] = system: Leishmania donovani; test: Antileishmanial activity against promastigotes of Leishmania donovani MHOM/IN/80/DD8 after 72 hrs by MTT assay; assay type: functional, organism-based; conditions: MHOM/IN/80/DD8, 72 h
How it was run: (§2)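 Cultured L. donovani promastigotes (strain […]) were exposed to the compounds. Viability was read by a modified MTT assay, in which formazan output tracks metabolically active cells. The concentration that cut growth by 50% (IC50) was found by graphic interpolation.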

[3] = system: HeLa; test: Cytotoxicity against human HeLa cells assessed as cell viability at 100 ug/ml by microscopic analysis; assay type: cell-based
How it was run: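 HeLa cells were treated at 100 μg/mL and assessed by the MTT method. Cells were also viewed under a microscope at 10X magnification.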

[4] = Antioxidant activity assessed as ABTS radical scavenging activity by TEAC assay; assay type: physicochemical
[5] = Antioxidant activity of the compound; assay type: physicochemical; how it was run: as §1
[6] = system: Leishmania major; test: Antileishmanial activity against promastigotes of Leishmania major MHOM/IL/67/LRC-L43 assessed as parasite growth inhibition after 24 hrs by uranyl acetate/ magnesium uranyl acetate/lead citrate staining-based electron microscopic analysis; assay type: functional, organism-based; conditions: MHOM/IL/67/LRC-L43, 24 h
[7] = system: Leishmania donovani; test: Antileishmanial activity against promastigotes of Leishmania donovani assessed as parasite growth inhibition; assay type: functional, organism-based; how it was run: as §2
[8] = system: Leishmania major; test: Antileishmanial activity against stationary-phase promastigotes of Leishmania major MRHO/IR/75/ER assessed as parasite growth inhibition after 48 hrs by Neubar chamber method; assay type: functional, organism-based

SMILES | IC50 [1] | IC50 [2] | other results
O=C(CC(c1ccc(O)c(O)c1)c1c[nH]c2ccccc12)c1c(O)c2ccccc2oc1=O (configuration not stated) | 71.08 µg/mL (≈ 161 µM) | 231 µg/mL (≈ 523 µM) | –
O=C(CC(c1ccc(F)cc1)c1c[nH]c2ccccc12)c1c(O)c2ccccc2oc1=O (configuration not stated) | 47.35 µg/mL (≈ 111 µM) | 156 µg/mL (≈ 364 µM) | –
O=C(CC(c1ccc(O)cc1)c1c[nH]c2ccccc12)c1c(O)c2ccccc2oc1=O (configuration not stated) | 58.91 µg/mL (≈ 138 µM) | 288 µg/mL (≈ 676 µM) | –
O=C(CC(c1c(Cl)cccc1Cl)c1c[nH]c2ccccc12)c1c(O)c2ccccc2oc1=O (configuration not stated) | 13.49 µg/mL (≈ 28.2 µM) | 95 µg/mL (≈ 199 µM) | Activity [3]: Non-toxic
COc1ccc(C(CC(=O)c2c(O)c3ccccc3oc2=O)c2c[nH]c3ccccc23)c(OC)c1 (configuration not stated) | 13.24 µg/mL (≈ 28.2 µM) | 250 µg/mL (≈ 531 µM) | –
O=c1oc2ccccc2cc1C1=Nn2c(nnc2-c2ccccc2)SC1 | – | – | IC50 [4]: 39.9 µg/mL (≈ 111 µM)
COc1ccc(C(CC(=O)c2c(O)c3ccccc3oc2=O)c2c[nH]c3ccccc23)cc1 (configuration not stated) | 16.21 µg/mL (≈ 36.9 µM) | 174 µg/mL (≈ 396 µM) | –
O=C(CC(c1ccccc1)c1c[nH]c2ccccc12)c1c(O)c2ccccc2oc1=O (configuration not stated) | 12.4 µg/mL (≈ 30.3 µM) | 95.5 µg/mL (≈ 233 µM) | –
O=C(/C=C/c1ccc(O)c(O)c1)c1ccc(O)cc1O [BUTEIN] | – | – | IC50 [5]: 3.3 µg/mL (≈ 12.1 µM)
Cc1cc(C(C)(C)C)c(O)c(C(C)(C)C)c1 [BUTYLATED HYDROXYTOLUENE] | 16.5 µg/mL (≈ 74.9 µM) | – | –
C=CC(C)(C)c1cc(/C=C/C(=O)c2ccc(O)cc2)c(OC)cc1O [LICOAGROCHACONE A] | – | – | IC50 [6]: 2.5 µg/mL (≈ 7.39 µM); IC50 [7]: 2.7 µM
CC(C)=CCC/C(C)=C/CC/C(C)=C/COc1ccc2ccc(=O)oc2c1 [UMBELLIPRENIN] | – | – | IC50 [8]: 13.3 µM

More lines, main results first:

IC50 [1] | SMILES | IC50 [2] | other results
39.62 µg/mL (≈ 89.3 µM) | O=C(CC(c1ccccc1Cl)c1c[nH]c2ccccc12)c1c(O)c2ccccc2oc1=O (configuration not stated) | 102 µg/mL (≈ 230 µM) | –
46.35 µg/mL (≈ 104 µM) | O=C(CC(c1ccc(Cl)cc1)c1c[nH]c2ccccc12)c1c(O)c2ccccc2oc1=O (configuration not stated) | 125 µg/mL (≈ 282 µM) | –
19.02 µg/mL (≈ 40.5 µM) | COc1ccc(OC)c(C(CC(=O)c2c(O)c3ccccc3oc2=O)c2c[nH]c3ccccc23)c1 (configuration not stated) | 99 µg/mL (≈ 211 µM) | –
13.74 µg/mL (≈ 31.6 µM) | N#Cc1ccc(C(CC(=O)c2c(O)c3ccccc3oc2=O)c2c[nH]c3ccccc23)cc1 (configuration not stated) | 102 µg/mL (≈ 234 µM) | –
63.16 µg/mL (≈ 135 µM) | COc1ccc(C(CC(=O)c2c(O)c3ccccc3oc2=O)c2c[nH]c3ccccc23)cc1OC (configuration not stated) | 212 µg/mL (≈ 452 µM) | –
12.8 µg/mL (≈ 72.7 µM) | O=C1O[C@H]([C@@H](O)CO)C(O)=C1O [ASCORBIC ACID] | – | –
